# Test results from ChEMBL document CHEMBL1250511, “Discovery of pyridazinopyridinones as potent and selective p38 mitogen-activated protein kinase inhibitors” (J Med Chem, 2010).
# Legend:
# [1] = Antiinflammatory activity in human whole blood cells assessed as inhibition of TNF-alpha-induced IL8 production after 16 to 18 hrs; assay type: functional, cell-based
# Method in brief: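 Heparinized blood from healthy, nonmedicated volunteers (final 50% in RPMI 1640/10% human AB serum) was preincubated 1 h at 37 °C, 5% CO2 with ten-point compound titrations. It was then stimulated with TNFα (final 1 nM) overnight (16-18 h). Plasma IL-8 was measured by MSD ECL sandwich immunoassay.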
# THP-1 = experiment: Antiinflammatory activity in human THP1 cells assessed as inhibition of LPS-induced TNFalpha production after 3 hrs; assay type: functional, cell-based; details: THP-1, 3 h
# Method in brief: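 THP-1 cells (1.5 × 10^6/mL in RPMI 1640, 10% heat-inactivated FBS, 30 μM βME) given 3-fold serial DMSO dilutions of compound, then LPS. Incubation 3 h at 37 °C, 5% CO2. Secreted TNFα measured in medium by MSD electrochemiluminescence. Results expressed as percent of control relative to DMSO (HI) and no-LPS (LO) wells.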
# [2] = target: Mitogen-activated protein kinase 14 (Homo sapiens, UniProt Q16539); experiment: Inhibition of p38alpha MAP kinase
# [3] = AUC in Sprague-Dawley rat at 2 mg/kg, po; assay type: ADME, organism-based; parameters: dose 2 mg/kg, route oral; details: plasma
# [4] = Oral bioavailability in Sprague-Dawley rat at 2 mg/kg; assay type: ADME, organism-based; details: in vivo
# [5] = Volume of distribution at steady state in Sprague-Dawley rat at 2 mg/kg, iv; assay type: ADME, organism-based; parameters: dose 2 mg/kg, route intravenous; details: in vivo, read-out: Vdss
# Method in brief: (§1)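 Single iv dose of 2.0 mg/kg, formulated in DMSO.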
# [6] = Half life in Sprague-Dawley rat at 2 mg/kg, iv; assay type: ADME, organism-based; parameters: dose 2 mg/kg, route intravenous; details: in vivo; method in brief: as §1
# Rattus norvegicus [7] = experiment: Antiinflammatory activity in po dosed Lewis rat assessed as inhibition of LPS-induced TNFalpha production administered 1 hrs prior to LPS challenge after 90 mins
# [8] = Clearance in Sprague-Dawley rat at 2 mg/kg, iv; assay type: ADME, organism-based; parameters: dose 2 mg/kg, route intravenous; details: in vivo; method in brief: as §1
# Rattus norvegicus [9] = species: Rattus norvegicus; experiment: Antiarthritic activity in Lewis rat assessed as reduction in collagen-induced paw swelling; assay type: functional
# Method in brief: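 Arthritis induced by intradermal porcine type II collagen emulsified 1:1 in incomplete Freund's adjuvant. Animals were grouped at disease onset (10-12 days post-immunization) and dosed orally once daily for 7 days. Paw diameter was measured daily on days 0-7. Area under the paw-swelling curve gave percent inhibition versus vehicle.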
# Mitogen-activated protein kinase 14, sequence (Q16539 whole entry): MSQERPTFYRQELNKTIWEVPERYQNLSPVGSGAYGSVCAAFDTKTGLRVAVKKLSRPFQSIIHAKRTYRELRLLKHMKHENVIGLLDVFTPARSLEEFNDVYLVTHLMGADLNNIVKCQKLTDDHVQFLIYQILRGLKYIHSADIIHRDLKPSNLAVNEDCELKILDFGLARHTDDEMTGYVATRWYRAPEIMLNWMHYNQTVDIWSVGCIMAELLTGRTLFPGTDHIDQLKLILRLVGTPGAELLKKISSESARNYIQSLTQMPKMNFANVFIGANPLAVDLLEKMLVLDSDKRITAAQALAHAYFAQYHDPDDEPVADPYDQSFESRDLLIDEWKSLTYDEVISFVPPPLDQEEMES
IC50 [1] [µM],IC50 (THP-1) [µM],IC50 [2] [µM],Compound,also measured
> 2.5,> 2.5,> 1,Cc1ccc(C(=O)O)cc1-c1cc2cnnc(-c3ccc(F)cc3F)c2n(C)c1=O,
0.213,0.049,0.0061,Cn1c(=O)c(Cc2ccc(F)cc2F)cc2cnnc(-c3ccc(F)cc3F)c21,
0.697,0.197,0.0558,Cn1c(=O)c(Cc2ccc(F)cc2)cc2cnnc(-c3ccc(F)cc3F)c21,
0.0705,0.107,,Cn1c(=O)c(Oc2ccc(F)cc2F)cc2cnnc(-c3ccc(F)cc3F)c21,
0.227,0.235,0.078,Cn1c(=O)c(Oc2ccc(F)cc2)cc2cnnc(-c3ccc(F)cc3F)c21,
1.24,1.15,0.299,CN(c1ccc(F)cc1)c1cc2cnnc(-c3ccc(F)cc3F)c2n(C)c1=O,
0.0619,0.0137,,Cn1c(=O)c(Nc2ccc(F)cc2)cc2cnnc(-c3ccc(F)cc3F)c21,
0.0117,0.0045,0.0009,Cn1c(=O)c(Nc2ccc(F)cc2F)cc2cnnc(-c3ccc(F)cc3F)c21,
> 2.5,> 2.5,,Cn1c(=O)c(Nc2ccc(F)cn2)cc2cnnc(-c3ccc(F)cc3F)c21,
> 2.5,0.982,,Cn1c(=O)c(Nc2ncc(F)cc2F)cc2cnnc(-c3ccc(F)cc3F)c21,
0.0633,0.0805,0.0145,Cc1cnc(C(=O)NC2CC2)cc1-c1cc2cnnc(-c3ccc(F)cc3F)c2n(C)c1=O,
0.0083,0.0063,0.0026,Cn1c(=O)c(-c2cc(C(=O)NC3CC3)ccc2Cl)cc2cnnc(-c3ccc(F)cc3F)c21,
0.0016,0.0011,0.0014,Cc1c(F)cc(C(=O)NC2CC2)cc1-c1cc2cnnc(-c3ccc(F)cc3F)c2n(C)c1=O,AUC [3]: 6.74 µg·h/mL; bioavailability [4]: 55%; Vd [5]: 1.19 L/kg; half-life [6]: 4.66 h
0.0274,0.0145,0.0031,Cc1ccc(C(=O)NC2(C)CC2)cc1-c1cc2cnnc(-c3ccc(F)cc3F)c2n(C)c1=O,
0.0018,0.0021,0.0027,Cc1ccc(C(=O)NC2CC2)cc1-c1cc2cnnc(-c3ccc(F)cc3F)c2n(C)c1=O,AUC [3]: 7.63 µg·h/mL; bioavailability [4]: 86%; Vd [5]: 1.04 L/kg; ED50 (Rattus norvegicus [7]): 0.06 mg/kg; clearance [8]: 0.23 L/h/kg; half-life [6]: 3.06 h; ED50 (Rattus norvegicus [9]): 0.03 mg/kg
0.03,0.0243,,CNC(=O)c1ccc(C)c(-c2cc3cnnc(-c4ccc(F)cc4F)c3n(C)c2=O)c1,
0.0213,0.0193,0.0027,Cc1ccc(C(N)=O)cc1-c1cc2cnnc(-c3ccc(F)cc3F)c2n(C)c1=O,
